# Experiments:
# [1] = molecular target: Histone deacetylase 2 (Homo sapiens) (UniProt Q92769); experiment: Inhibition of HDAC2 in human HeLa-S3 cell lysates assessed as remaining activity at 5 uM preincubated for 15 mins followed by HDAC-Glo substrate addition measured after 30 to 40 mins by […] relative to control
# Procedure, shortened: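 Same antibody-capture format as the other class I isoforms. HeLa-S3 lysate added at 100 μg/mL for HDAC1 and HDAC2, 1 h at 4 °C, then washed. Inhibitor in DMSO preincubated 15 min at RT; HDAC-Glo reagent added and luminescence read after 30-40 min. Concentrations are final. Signal corrected against a well without antibody; activity expressed as % of DMSO control.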
# [2] = molecular target: Histone deacetylase 3 (Homo sapiens) (UniProt O15379); experiment: Inhibition of HDAC3 in human HeLa-S3 cell lysates assessed as remaining activity at 5 uM preincubated for 15 mins followed by HDAC-Glo substrate addition measured after 30 to 40 mins by […] relative to control
# Procedure, shortened: (§1)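 Antibody-capture (ELISA-type) assay: HDAC antibody coated in carbonate/bicarbonate buffer pH 9.4, wells blocked with 5% milk in TBST. HeLa-S3 lysate added at 1 mg/mL for HDAC3, 1 h at 4 °C, then washed. Inhibitor in DMSO preincubated 15 min at RT in HDAC-Glo buffer. HDAC-Glo reagent added, luminescence read after 30-40 min. Concentrations are final. Background = no-antibody well; activity given as % of DMSO control.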
# [3] = molecular target: Histone deacetylase (Homo sapiens) (UniProt Q13547+O15379+Q9UBN7+Q92769+Q9UQL6+Q8WUI4+Q9BY41+Q96DB2+P56524+Q9UKV0+Q969S8); experiment: Inhibition of HDAC in human HeLa-S3 cell lysates assessed as residual activity at 2.4 x 10^-5 M preincubated for 15 mins followed by HDAC-Glo substrate addition measured after 35 mins by […] relative to control; assay type: protein assay
# [4] = molecular target: Histone deacetylase 3 (Homo sapiens) (UniProt O15379); experiment: Inhibition of HDAC3 in human HeLa-S3 cell lysates assessed as remaining activity at 1 x 10^-6 M preincubated for 15 mins followed by HDAC-Glo substrate addition measured after 30 to 40 mins by […] relative to control; procedure, shortened: as §1
# [5] = molecular target: Histone deacetylase 1 (Homo sapiens) (UniProt Q13547); experiment: Inhibition of HDAC1 in human HeLa-S3 cell lysates assessed as remaining activity at 1 x 10^-6 M preincubated for 15 mins followed by HDAC-Glo substrate addition measured after 30 to 40 mins by fluorimetric method relative to control
# Procedure, shortened: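 HDAC1 was captured from HeLa-S3 lysate (100 μg/mL) onto wells precoated with anti-HDAC1 antibody (10 μg/mL, carbonate buffer pH 9.4) and milk-blocked, 1 h at 4 °C, then washed. Inhibitor in DMSO was added in HDAC-Glo buffer for 15 min at room temperature. HDAC-Glo reagent was added and luminescence read after 30-40 min. Concentrations are final. No-antibody background subtracted; % of DMSO control.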
# [6] = molecular target: Histone deacetylase 3 (Homo sapiens) (UniProt O15379); experiment: Inhibition of HDAC3 in human HeLa-S3 cell lysates assessed as remaining activity at 2 x 10^-6 M preincubated for 15 mins followed by HDAC-Glo substrate addition measured after 30 to 40 mins by […] relative to control; procedure, shortened: as §1
# [7] = molecular target: Histone deacetylase 2 (Homo sapiens) (UniProt Q92769); experiment: Inhibition of HDAC2 in human HeLa-S3 cell lysates assessed as remaining activity at 4 x 10^-6 M preincubated for 15 mins followed by HDAC-Glo substrate addition […] relative to control
# Sequence of Histone deacetylase 3 (Homo sapiens) (O15379 whole entry): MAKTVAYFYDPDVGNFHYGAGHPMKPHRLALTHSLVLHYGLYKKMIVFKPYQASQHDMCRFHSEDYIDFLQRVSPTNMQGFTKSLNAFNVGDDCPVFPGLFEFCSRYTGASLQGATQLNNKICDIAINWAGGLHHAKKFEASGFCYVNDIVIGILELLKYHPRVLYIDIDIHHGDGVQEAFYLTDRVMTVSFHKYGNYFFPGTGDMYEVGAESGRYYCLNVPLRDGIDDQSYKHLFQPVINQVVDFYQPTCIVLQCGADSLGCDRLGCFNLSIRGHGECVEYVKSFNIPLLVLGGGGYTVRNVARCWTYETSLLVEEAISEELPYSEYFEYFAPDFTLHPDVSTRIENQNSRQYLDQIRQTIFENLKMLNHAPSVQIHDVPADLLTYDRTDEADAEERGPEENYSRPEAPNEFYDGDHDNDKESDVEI
# Sequence of Histone deacetylase 2 (Homo sapiens) (Q92769 whole entry, canonical isoform): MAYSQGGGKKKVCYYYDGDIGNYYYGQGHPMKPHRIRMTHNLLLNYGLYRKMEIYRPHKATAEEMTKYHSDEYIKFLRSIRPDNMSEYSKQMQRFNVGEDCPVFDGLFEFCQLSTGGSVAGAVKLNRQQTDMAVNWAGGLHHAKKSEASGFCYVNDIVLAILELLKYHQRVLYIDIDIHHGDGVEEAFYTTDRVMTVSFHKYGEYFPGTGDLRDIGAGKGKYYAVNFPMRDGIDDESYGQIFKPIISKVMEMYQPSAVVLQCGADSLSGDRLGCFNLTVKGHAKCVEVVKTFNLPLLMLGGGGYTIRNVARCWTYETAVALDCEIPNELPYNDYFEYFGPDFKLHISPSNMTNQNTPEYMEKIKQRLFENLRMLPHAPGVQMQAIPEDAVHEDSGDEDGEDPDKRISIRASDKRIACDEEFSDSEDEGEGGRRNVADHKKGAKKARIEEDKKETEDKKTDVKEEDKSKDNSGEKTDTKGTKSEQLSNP
# Sequence of Histone deacetylase 1 (Homo sapiens) (Q13547 whole entry): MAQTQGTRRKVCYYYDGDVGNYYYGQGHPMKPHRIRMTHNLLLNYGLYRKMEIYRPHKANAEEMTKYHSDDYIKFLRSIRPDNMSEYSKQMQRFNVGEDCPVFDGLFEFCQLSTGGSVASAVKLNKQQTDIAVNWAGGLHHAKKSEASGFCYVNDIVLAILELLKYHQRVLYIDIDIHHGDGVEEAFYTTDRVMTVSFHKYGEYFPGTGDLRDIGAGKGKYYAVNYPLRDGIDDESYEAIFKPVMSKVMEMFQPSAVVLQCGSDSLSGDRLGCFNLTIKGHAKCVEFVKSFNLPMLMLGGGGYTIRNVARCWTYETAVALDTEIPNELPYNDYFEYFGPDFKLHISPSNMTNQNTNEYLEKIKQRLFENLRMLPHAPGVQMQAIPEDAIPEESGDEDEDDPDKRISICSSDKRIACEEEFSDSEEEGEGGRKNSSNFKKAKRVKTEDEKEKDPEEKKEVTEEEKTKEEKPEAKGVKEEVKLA
Activity [1],Activity [2],Activity [3],Activity [4],Activity [5],Activity [6],Activity [7],Structure (SMILES)
92%,90%,–,–,–,–,–,O=C(CCC(CCCC(=O)Nc1ccccc1)Cc1ccccc1)NO (racemic)
–,–,31%,83%,81%,71%,59%,CCC(CCCC(=O)Nc1ccccc1)CCC(=O)NO (configuration not stated)
